RGS4 pot: RGS4 potentiators or activators, primary screen, cell-based, HEK293 M3R inducible RGS4, calcium flux; carbachol calcium flux Fluo4; stronger effect = lower value; B-score at 10 µM; 310,000 tested, 0.92% active; AID 463111, 2010;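 active = B-score of the integrated calcium signal more than 4 SD below the library mean, with starting fluorescence not abnormally high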;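 note: negative B-score means reduced calcium response which marks RGS4 activation or potentiation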
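Assay system: Inducible-RGS4 HEK293 cells carrying M3 receptor | Schedule: Compound preincubation 20 min at room temperature before agonist | Signal: Kinetic calcium fluorescence imaging with Fluo4-AM dye, 2 µM | Read-out basis: B score from integrated fluorescence ratio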
MrgX1 antag: antagonists of human MrgX1 receptor, primary screen, HEK293 cells, Fluo-4 calcium flux | Mas-related G-protein coupled receptor member X1 (Homo sapiens), Q96LB2 | BAM8-22 antagonism; stronger effect = lower value | B-score at 10 µM | 310,000 tested, 1.3% active | AID 588676, 2011;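 active = calcium-response B-score plate-corrected more than 3 library SD below zero, starting fluorescence within 5 deviations, no agonist response on first addition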;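 note: peak minus trough fluorescence over baseline after final BAM8-22 challenge near maximal dose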
Target sequence (Q96LB2 whole entry, looked up): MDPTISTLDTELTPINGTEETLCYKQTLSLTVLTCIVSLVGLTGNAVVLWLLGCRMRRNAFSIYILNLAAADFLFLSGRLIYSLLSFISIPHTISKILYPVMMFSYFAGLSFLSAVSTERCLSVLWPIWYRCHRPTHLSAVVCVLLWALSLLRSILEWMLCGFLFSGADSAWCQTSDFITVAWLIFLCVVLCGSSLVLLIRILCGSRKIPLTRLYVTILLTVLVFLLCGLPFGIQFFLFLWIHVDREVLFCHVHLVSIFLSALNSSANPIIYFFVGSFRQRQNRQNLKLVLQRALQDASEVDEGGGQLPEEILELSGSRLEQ
MrgX1 PAM: positive allosteric modulators of MrgX1, primary screen, HEK293 cells, Fluo-4 calcium flux; B-score at 10 µM; FDSS; stronger effect = higher value; AID 588675, 2011; 310,000 tested, 0.63% active;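 active = plate-corrected calcium response at least 3 library SD above typical, normal starting fluorescence, not activating the receptor alone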;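 note: compound read alongside a low EC10 to EC30 dose of BAM8-22 agonist; peak minus trough fluorescence over baseline measured at the second addition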
MrgX1 ag: agonists of human MrgX1 receptor, primary screen, HEK293 cells, Fluo-4 calcium flux. Fluo-4 calcium fluorescence, agonist mode; stronger effect = higher value. Mas-related G-protein coupled receptor member X1 (Homo sapiens), Q96LB2. 310,000 tested, 0.44% active. B-score at 10 µM;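 active = calcium response B-score plate-corrected fluorescence ratio at least 3 library SD, with starting fluorescence B-score inside 5 SD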
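System – MrgX1-expressing HEK293 cells · Incubation – cells plated overnight, dye loaded 0.5 h 37 °C, 0.5 h room temperature · Technique – kinetic Fluo-4 NW fluorescence of intracellular calcium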
RGS4 block: RGS4 inhibitors, primary screen, cell-based, HEK293 M3R inducible RGS4, calcium flux; Regulator of G-protein signaling 4 (Homo sapiens), P49798; B-score at 10 µM; 310,000 tested, 0.45% active; Fluo-4 calcium flux; stronger effect = higher value; triggered by carbachol at its EC20; AID 463165, 2010;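 active = B-score, a plate-corrected calcium signal, over three deviations above library mean, with baseline fluorescence within five deviations of library mean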;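 note: RGS4 expression induced by doxycycline in cells with stable M3 receptor; B-score is computed from the integrated fluorescence ratio over baseline after carbachol; higher B-score means a larger calcium signal and so more RGS4 inhibition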
Target sequence (P49798 whole entry, looked up): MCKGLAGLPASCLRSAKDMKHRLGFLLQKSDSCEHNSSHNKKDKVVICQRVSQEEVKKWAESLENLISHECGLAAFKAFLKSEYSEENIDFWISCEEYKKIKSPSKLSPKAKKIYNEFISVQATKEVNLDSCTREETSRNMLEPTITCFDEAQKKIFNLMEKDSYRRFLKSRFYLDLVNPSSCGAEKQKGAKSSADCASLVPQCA
RGS4 activ val: reduced carbachol calcium response, RGS4-induced M3R cells, confirmation, RGS4 activator project, cell-based, HEK293 M3R/RGS4 inducible, calcium flux, duplicate; shares compounds with RGS4 pot; carbachol calcium flux Fluo4; inhibition, % at 10 µM; 1,100 tested, 89% active;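 active = inhibition above 3 SD of the buffer control wells, cut at about 41% in these data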;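 note: signal is the integrated peak-minus-minimum Fluo4 fluorescence over baseline ratio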
M3R Ca counter: counter-screen for RGS4 activators: effect in non-induced cells | shares compounds with RGS4 pot | HEK293 M3R non-induced RGS4, Fluo4 calcium flux; after carbachol challenge at its EC90 | inhibition, % at 10 µM | 1,100 tested, 82% active | AID 602283;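 active = inhibition exceeding 3 SD of buffer-only control wells, cut at about 26% in these data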;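 note: percent drop in integrated peak-minus-baseline over baseline Fluo4 ratio after carbachol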
Numbers stand for hits; . = inactive; / = not tested or not shown. Hits are enriched below; roughly 3.5% of the tested compounds scored in any of these assays.

SMILES | RGS4 pot | MrgX1 antag | MrgX1 PAM | MrgX1 ag | RGS4 block | RGS4 activ val | M3R Ca counter
COc1ccc(C(c2nnnn2Cc2cccs2)N2CCN(c3ccccc3F)CC2)cc1 (stereo not given) | -7.6 | . | . | . | . | . | .
COc1ccc2c(C)cc(N3CCCCCC3)nc2c1 | -11 | . | . | . | . | 92 | 75
CC[C@H](C)[C@@H](C(=O)NCCCCCCCCCCC(=O)N1CCN(C(=O)OC(C)(C)C)CC1)n1cc(CCCCN=C(NC(=O)OC(C)(C)C)NC(=O)OC(C)(C)C)nn1 | / | . | . | . | / | / | /
CCOC(=O)c1cnn(C)c1NC(=O)c1ccc(Cl)cc1Cl | . | . | . | . | . | / | /
COC(=O)CCCC1=CC2=C(c3ccccc3)C(=O)C(C)(OC(=O)C3CCCC3)C(=O)C2=CN1Cc1ccc(OC)cc1 (stereo not given) | . | . | . | . | . | / | /
CCOc1cnc(-c2c(-c3c(Cl)cccc3Cl)noc2C)o1 | -8.54 | . | . | . | . | 90.0 | 61.3
COc1cc(CN2CCN(C(c3ccccc3)c3ccccc3)CC2)cc(OC)c1OC | -8.9 | . | . | . | . | 86 | 30
CN(CC(=O)Nc1cccc(F)c1)C(=O)c1cc(-c2cccs2)nn1-c1ccccc1 | -9.6 | . | . | . | . | 76 | 43
O=C(CSc1ncc(-c2ccccc2)n1C1CCCC1)N1CCc2ccccc21 | -7.65 | . | . | . | . | 53.5 | 83.8
C/C(O)=c1/ccc2cccc3nc(C)nc1c23 | -8.3 | . | . | . | . | 73.5 | 69.3
Cc1nc2ccc(NC(=O)c3cccc(S(=O)(=O)N(C)c4ccccc4)c3)cc2s1 | -8.9 | . | . | . | . | 88 | 69
N#CC1=C(N)Oc2cc(N)ccc2C1c1ccc(Cl)cc1 (stereo not given) | . | . | . | . | . | / | /
CCc1ccc(/C=C2\C(=N)N3N=C(CC(=O)N4CCCCC4)SC3=NC2=O)cc1 | . | . | . | . | . | / | /
COc1ccc(S(=O)(=O)n2cnc3cc(C)c(C)cc32)cc1C | -10 | . | . | . | . | 88.5 | 45.8
Cc1ccc2oc(C(=O)N3CCC(O)(c4cccc(C(F)(F)F)c4)CC3)c(C)c2c1 | . | . | . | . | . | / | /
CC12CNCC(C)(CN(C(c3ccccc3)c3ccccc3)C1)C2 | -7.7 | . | . | . | . | 66 | 27
CCOC(=O)C1=NN(C(=O)c2ccco2)C2(CC2)C1 | . | . | . | . | . | / | /
CC(C)(C)N(Cc1ccccc1)C(=O)c1ccc2c(c1)OCCO2 | -9.2 | . | . | . | . | 92 | 54
COc1ccc(N2C(=O)CC(N(CCc3ccccc3)C(=O)c3ccccc3)C2=O)cc1 (stereo not given) | -11 | . | . | . | . | . | .
Cc1ccc(-c2nn(-c3ccccc3)cc2/C=C2\SC(=S)N(CC(=O)O)C2=O)cc1 | . | . | . | . | . | / | /
c1ccc(CC2CCN(C3=Nc4cccc5cccc3c45)CC2)cc1 | -9.06 | -5.74 | . | . | . | 94.0 | 97.8
CCOC(=O)c1c(-c2ccccc2)nc2cc(C)ccn12 | . | . | . | . | . | / | /
S=c1[nH]nc(-c2ccc(Br)cc2)n1Cc1ccco1 | -8 | . | . | . | . | 93 | 78
CC(C)c1ccc(N(CC(=O)NC2CCCCC2)C(=O)CCC(=O)Nc2ccccn2)cc1 | . | . | . | . | . | / | /
CC(C)(C)OC(=O)NC1CC2CCCC(C1)N2Cc1ccccc1 (stereo not given) | -9.7 | / | / | / | . | 91.5 | 88.8
SMILES | RGS4 pot | MrgX1 antag | MrgX1 PAM | MrgX1 ag | RGS4 block | RGS4 activ val | M3R Ca counter
COc1ccc(NC(=O)CN(C)C(=O)C(C)Oc2ccc(Br)cc2)cc1 (stereo not given) | . | . | . | . | . | / | /
CCc1ccc(OCC(=O)N2CCN=C2c2ccccc2)cc1 | -8.6 | . | . | . | . | . | .
CC(C)(C)c1cc(C(=O)NCc2cc(F)cc3c2OCOC3)n(Cc2ccccc2)n1 | -8.4 | . | . | . | . | 92 | 56
CC1(C)CC(=O)C2=C(C1)OC(N)=C(C#N)C2c1ccccc1[N+](=O)[O-] (stereo not given) | -11 | . | . | . | . | . | .
CCN1CCN(CCCNC(=O)c2ccc3c(Cl)c4c(nc3c2)CCCC4)CC1 | -8.56 | . | . | . | . | 81.5 | 49.8
Cc1nn(-c2ccccc2)c(C)c1NC(=O)COC(=O)c1cccc(OC(F)F)c1 | -8.37 | . | . | . | . | . | .
CCCCNc1c2c3c(cccc3n(C)c1=O)C(=O)c1ccccc1-2 | -12 | . | . | . | . | 100 | 97
CCCOc1ccc(/C=C/c2[nH]c(=O)[nH]c(=O)c2[N+](=O)[O-])cc1OCC | . | . | . | . | . | / | /
CCCCN(C(=O)c1ccc(C)cc1)c1c(N)n(CCC)c(=O)[nH]c1=O | . | . | . | . | . | / | /
Cc1cc2c(s1)Nc1ccccc1N=C2N1CCN(C)CC1 | -9.5 | . | . | . | . | 91 | 85
CCCN=C1N/C(=C\c2ccco2)C(=O)N1c1ccccc1 | . | . | . | . | . | / | /
COc1cnn(-c2ccc(Br)cc2)c(=O)c1SCc1ccccc1 | . | . | . | . | . | / | /
COc1ccc(/C=N/NC(=O)c2cc(C(C)(C)C)[nH]n2)cc1COc1ccc(F)cc1F | -12 | . | . | . | . | 74 | 27
Cc1cccc(C(=O)NC(=S)NNC(=O)COc2ccc(Cl)cc2)c1 | -11.2 | / | / | / | . | 58.5 | 49.8
c1ccc2c(-c3nc(C4CCCCC4)no3)cc(-c3ccncc3)nc2c1 | -9.43 | . | . | . | . | 93.0 | 84.8
Cc1cccc(OCC(=O)N2CCN(c3nnc(-c4ccccc4)c4ccccc34)CC2)c1 | -8.02 | . | . | . | . | 77.5 | 29.8
O=C1Nc2ccc(Br)cc2C1=C1CCCCC1 | -8.74 | . | . | . | . | 36.5 | .
Cn1c(N)c(C(=O)Nc2cccc(Cl)c2)c(=O)n(C)c1=O | . | . | . | . | . | / | /
Cc1ccc(-c2csc(=Nc3cccnc3)n2CCCN2CCCC2=O)cc1C | . | . | . | . | . | / | /

Source: PubChem BioAssay (Johns Hopkins Ion Channel Center)
